Measurements taken from the RNAGym collection of RNA variant scans (doi:10.1126/science.aae0568).
Variants at the floor of the assay were thinned out.

B1: tRNA (parent)
chain: GUUCCGUUGGCGUAAUGGUAACGCGUCUCCCUCCUAAGGAGAAGACUGCGGGUUCGAGUCCCGUACGGAACG

Variants of: B1
Test: yeast fitness relative to wild type (ratio to wild type); higher = fitter; tRNA-Arg(CCU), competitive growth, 37 C, YPD
Outline: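 Genotype frequency changes were the basis for Darwinian fitness relative to wild type. The frequencies came from 100-nucleotide paired-end sequencing of gene amplicons from the start population and each end population of pooled yeast strains with tRNA-Arg(CCU) gene variants at the native locus. Competition ran in YPD at 37°C for 24 hours in six replicates, genotypes needed ≥ 100 starting reads, and estimates < 0.5 were set to 0.5.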

Compared with G12A G52A G68A, G12A C24A A36U C61U is higher in yeast fitness: at most 0.5 for the first, 0.618 for the second.

Compared with U28C A42U A69U, C5G C11G A14U A15U A69C is lower in yeast fitness: 0.74 for the first, at most 0.5 for the second.

Going from C22G C31G C61U to C29G C30G C49U, the yeast fitness rises from 0.587 to 0.66.

C5G U7C C11G G23C U26C C27U A42U and G9A C34G U47C cannot be ordered by yeast fitness: at most 0.5 for the first, at most 0.5 for the second.

First: C5G U16C C31U
Second: C11U U47A C60G C62A
The yeast fitness of the first is higher: 0.627 for the first, at most 0.5 for the second.

C33U G39A A70U and G23A C30U U35C G67U A69C cannot be ordered by yeast fitness: at most 0.5 for the first, at most 0.5 for the second.

Compared with G18C C24U C30G, C5G A57C is higher in yeast fitness: at most 0.5 for the first, 0.716 for the second.

Going from U13A G51A G56A to C11U C30A, the yeast fitness rises from 0.628 to 0.823.

First: G12A C49U
Second: C5G A36U U59G A65U
The yeast fitness of the first is higher: 0.93 for the first, at most 0.5 for the second.

First: U7C U35C
Second: C4A C5U C30U A45G
The yeast fitness of the first is higher: 0.86 for the first, 0.516 for the second.

First: U35A G58C
Second: C11U C24U C29G G38A A40C
The yeast fitness of the first is higher: 0.634 for the first, at most 0.5 for the second.

G12C C55U C61G and C27G U28G A36G U64C cannot be ordered by yeast fitness: at most 0.5 for the first, at most 0.5 for the second.

U19C U26C C27A C30G U54A G56A and G6C C11G C33U cannot be ordered by yeast fitness: at most 0.5 for the first, at most 0.5 for the second.

C34G A57C and U2G G10C U35G C46U A65C G67C cannot be ordered by yeast fitness: at most 0.5 for the first, at most 0.5 for the second.

G6A C30U A65C A69G A70U and U3A C5A A45C G50C C61U G68A cannot be ordered by yeast fitness: at most 0.5 for the first, at most 0.5 for the second.

First: U13A U32C G63A
Second: C11G C49G C66A G67U
The yeast fitness of the first is higher: 0.572 for the first, at most 0.5 for the second.

First: U2C G9A C31A C49A U59A C61G
Second: A14C G17C G18A G23C
The yeast fitness of the first is lower: at most 0.5 for the first, 0.554 for the second.

U3G U28A C33U A36G C66A and C4A C61A G67A cannot be ordered by yeast fitness: at most 0.5 for the first, at most 0.5 for the second.

Going from C5U C22U A37C C55A A69U to A14G C55U A65G, the yeast fitness rises from at most 0.5 to 0.513.

Compared with U26A C27U U59C A65G, A14U U16G C33G G50A G58C G63C is lower in yeast fitness: 0.65 for the first, at most 0.5 for the second.

Going from G18C G23A G25C U35C A37G A43C C55G G68A to U7C G68A, the yeast fitness rises from at most 0.5 to 0.87.

C24U U26C C27A A69U and C4A A14C U19A cannot be ordered by yeast fitness: at most 0.5 for the first, at most 0.5 for the second.

Going from U32C A37U C49G A70U to U3C C24A C66U, the yeast fitness falls from 0.664 to at most 0.5.

Compared with U19A G23C C30G U47A, C55G G68C is higher in yeast fitness: 0.594 for the first, 0.624 for the second.

Compared with C4G G50C, U2G A42U U47A is higher in yeast fitness: 0.679 for the first, 0.738 for the second.

Going from C31A A36G to A36U A42U, the yeast fitness falls from 0.78 to 0.71.

Going from G23A C29G A45U C60G C61U to U3C G9A A15U C30A A42G, the yeast fitness falls from 0.557 to 0.506.

A14U U26G C49G and G9A A14C U35C cannot be ordered by yeast fitness: at most 0.5 for the first, at most 0.5 for the second.

Compared with A36C A70U, G12A A15G A65C is lower in yeast fitness: 0.703 for the first, at most 0.5 for the second.

U32C C33G G67C and U13G U35G A40G G58C A65U cannot be ordered by yeast fitness: at most 0.5 for the first, at most 0.5 for the second.

Compared with C5G G17A A40C U59C, U2C A14C A43C is lower in yeast fitness: 0.723 for the first, at most 0.5 for the second.

Compared with A40C G50A, C27U G41C A65C is lower in yeast fitness: 0.619 for the first, 0.588 for the second.

First: U2A C62U
Second: G12U A57C
The yeast fitness of the first is higher: 0.899 for the first, at most 0.5 for the second.

Going from U7C U26G to A20U C31G A40C, the yeast fitness falls from 0.649 to at most 0.5.

First: G18A A40G C62A A65U C66U
Second: U13C A43U A70G
The yeast fitness of the first is lower: at most 0.5 for the first, 0.966 for the second.

Compared with C34G A36U C62A, G51A C66G is higher in yeast fitness: at most 0.5 for the first, 0.704 for the second.

G17A C24U C31G A65U and A15C C30A G48C G56C cannot be ordered by yeast fitness: at most 0.5 for the first, at most 0.5 for the second.

Going from A14G U28C G67A to U2C C30G C61U G68A, the yeast fitness falls from 0.534 to at most 0.5.

Going from G9A C30U A57G to G10A G23A, the yeast fitness rises from at most 0.5 to 0.534.

Compared with G41C C61G, C29U C31A is lower in yeast fitness: 0.793 for the first, 0.609 for the second.

Going from U26G C27A to G17A C22U C27A C30G, the yeast fitness falls from 0.647 to at most 0.5.

For U3C C5U, the yeast fitness was 0.836.
